This passage reports Activity, DC50 and mortality results from ChEMBL document CHEMBL3044971, “Dialkoxybenzene and dialkoxyallylbenzene feeding and oviposition deterrents against the cabbage looper, Trichoplusia ni: potential insect behavior control agents” (J Agric Food Chem, 2010).

Data set [1] relates to Trichoplusia ni. The data set can be described thus: Oviposition deterrent activity against adult female Trichoplusia ni (cabbage looper) moths introduced along with male moths into oviposition cage containing compound pretreated cabbage leaves assessed as eggs laying on the leaf disks at 0.25% after 48 hr. Type of data set: functional. In short, it runs like this:
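Choice test: one male and one female moth were caged with a control and a treated cabbage leaf (~100-110 cm²). Each side was sprayed with 0.5 mL MeOH or methanolic test solution at 0.25%. Values are mean ± SE, N = 35-40.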

For data set [2], the system named is Trichoplusia ni. In words: Feeding deterrent activity against freshly molted third-instar larval stage of Trichoplusia ni (cabbage looper) in compound pretreated cabbage leaves after 3 to 5 hr by leaf disk choice bioassay. The data set is classed as functional, organism-based. In short, it runs like this:
(§1)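 Leaf-disk choice test on greenhouse cabbage (Stonehead) leaves from 5-6-week plants. Freshly molted third-instar T. ni from a diet-reared colony (>50 generations) were starved 4-5 h. One disk had 10 μL test solution painted on each side, the other carrier solvent only. There were 25 larvae per treatment. Run ended at ~50% control disk eaten (3-5 h). Deterrence = (C−T)/(C+T)×100 from consumed areas.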

In data set [3] the test system is Trichoplusia ni. The data set can be described thus: Feeding deterrent activity against freshly molted third-instar larval stage of Trichoplusia ni (cabbage looper) in compound pretreated cabbage leaves at 50 ug/cm2 after 3 to 5 hr by leaf disk choice bioassay. Type of data set: functional. In short, it runs like this: as §1
Data set [4] has as its system Trichoplusia ni. To be noted: in vivo, 24 h.

By mortality is commonly meant the share of the test organisms that died. Low values mean a weak lethal effect, high ones a strong lethal effect. For `C=CCc1cc(OCCCC)ccc1OCCC(C)C`, the values for the Activity in the data set with Trichoplusia ni [1] and in the data set with Trichoplusia ni [3] were 20% and 83%, respectively. Further, the DC50 in the data set with Trichoplusia ni [2] is recorded as 15 microg/cm2. The mortality with Trichoplusia ni [4] is 27%.
In the same order, the values of `CCCOc1cccc(OCCC(C)C)c1` [3-PROPOXY-1-ISOPENTOXYBENZENE] are 9%, 97%, 17 microg/cm2 and 10%.
In the same order, the values of `C=CCc1cc(OCCC)ccc1OC` are 37%, 68%, 19 microg/cm2 and 17%.
In the same order, the values of `COc1ccc2c(c1)CC(C)O2` (configuration not stated) are -12%, 100%, 16 microg/cm2 and 1%.
In the case of `CCOc1ccc2c(c1)CC(C)O2` (configuration not stated), the Activity in the data set with Trichoplusia ni [1] is on record as -12%; in the data set on Trichoplusia ni [3] it was 100%. Also, in the data set with Trichoplusia ni [2], the DC50 was determined as 16 microg/cm2. This compound gave a mortality in the data set on Trichoplusia ni [4] of 1%.
In the same order, the values of `C=CCc1cccc(OCCC(C)C)c1OCC` are 31%, 100%, 20 microg/cm2 and 27%.
For `C=CCc1cc(OCCC)ccc1OCCC(C)C`, the Activity in the data set with Trichoplusia ni [1] worked out at 20%; in the data set on Trichoplusia ni [3], 83%. Further, in the data set on Trichoplusia ni [2], the DC50 amounted to 15 microg/cm2. The mortality with Trichoplusia ni [4] is on record as 27%.
In the same order, the values of `C=CCc1cc(OC)ccc1OCCC(C)C` are 20%, 83%, 15 microg/cm2 and 27%.
In the same order, the values of `C=CCc1cc(OC)ccc1OC` are 14%, 80%, 20 microg/cm2 and 17%.
In the same order, the values of `C=CCOc1ccccc1OCCC` [1-allyloxy-2-propoxybenzene] are 12%, 96%, 12 microg/cm2 and 10%.
`CC(C)CCOc1ccc2c(c1)CC(C)O2` (configuration not stated): the Activity in the data set on Trichoplusia ni [1] is on record as -12%; in the data set on Trichoplusia ni [3] it was 100%. Moreover, the DC50 in the data set on Trichoplusia ni [2] is recorded as 16 microg/cm2. This compound also registered a mortality in the data set on Trichoplusia ni [4] of 1%.
Take `C=CCc1cc(OC)ccc1O`: the Activity with Trichoplusia ni [1] and in the data set on Trichoplusia ni [3] was 51% in each case. The DC50 in the data set with Trichoplusia ni [2] was found to be 57 microg/cm2. Besides, the mortality in the data set with Trichoplusia ni [4] is on record as 3.3%.
Consider `CCCCOc1ccccc1OCCC` [1-propoxy-2-butoxybenzene], for which the Activity is listed as 37% in the data set on Trichoplusia ni [1] and 98% in the data set with Trichoplusia ni [3]. For the same compound, the DC50 in the data set on Trichoplusia ni [2] is listed as 21 microg/cm2. This compound displayed a mortality with Trichoplusia ni [4] of 19%.
Regarding `C=CCc1cc(OCCC(C)C)ccc1OCCC(C)C`, the Activity turned out to be 20% in the data set with Trichoplusia ni [1] and 83% in the data set with Trichoplusia ni [3]. Besides, the DC50 with Trichoplusia ni [2] is listed as 15 microg/cm2. Moreover, the mortality in the data set with Trichoplusia ni [4] worked out at 27%.
In the same order, the values of `CCCCOc1ccc2c(c1)CC(C)O2` (configuration not stated) are -12%, 100%, 16 microg/cm2 and 1%.
In the case of `C=CCc1ccc(OC)c(OC)c1` [METHYLEUGENOL], the figures for the Activity in the data set on Trichoplusia ni [1] and in the data set on Trichoplusia ni [3] were -22% and 64%, respectively. Further, the DC50 with Trichoplusia ni [2] is 26 microg/cm2.
On to `C=CCc1c(OC)cccc1OCCC`, for which the Activity in the data set with Trichoplusia ni [1] is given as 17%; with Trichoplusia ni [3], 100%. In addition, the DC50 in the data set on Trichoplusia ni [2] came to 14 microg/cm2.
In the same order, the values of `C=CCOc1ccc(OCC)cc1` [1-allyloxy-4-ethoxybenzene] are 17%, 73% and 30 microg/cm2.
In the case of `C=CCOc1ccc(OCCC)cc1` [1-allyloxy-4-propoxybenzene], the Activity in the data set with Trichoplusia ni [1] amounted to 21%; with Trichoplusia ni [3], 100%. The DC50 in the data set with Trichoplusia ni [2] worked out at 0.5 microg/cm2.
